Assay results published in ChEMBL document CHEMBL3425469, “Discovery of imidazo[2,1-b]thiazole HCV NS4B inhibitors exhibiting synergistic effect with other direct-acting antiviral agents” (J Med Chem, 2015).

Columns and labels:
Format in all cases: functional, Hepacivirus hominis, Huh-7
Hepatitis C virus [1] = experiment: Antiviral activity against Hepatitis C virus genotype 1b Con 1 infected in human HuH7 cells at 10 nM after 72 hrs by luciferase assay in presence of 0.02 nM daclatasvir
How it was run: (§1)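 Stable Con1 GT1b bicistronic luciferase replicon in Huh-7 cells, 8000 cells/well. Test compound and a marketed DAA or clemizole added alone or together at varied concentrations, 0.5% DMSO final. 72 h at 37°C, then luciferase read with Bright-Glo. Inhibition expressed as % of untreated control, with cytotoxicity run in parallel. CI and DRI derived by the Chou–Talalay median-effect method.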

Hepatitis C virus [2] = experiment: Antiviral activity against Hepatitis C virus genotype 1b Con 1 infected in human HuH7 cells at 10 nM after 72 hrs by luciferase assay in presence of 0.08 nM daclatasvir; how it was run: as §1
Hepatitis C virus [3] = experiment: Antiviral activity against Hepatitis C virus genotype 1b Con 1 infected in human HuH7 cells at 10 nM after 72 hrs by luciferase assay in presence of 5 uM clemizole; how it was run: as §1
Hepatitis C virus [4] = experiment: Antiviral activity against Hepatitis C virus genotype 1b Con 1 infected in human HuH7 cells at 10 nM after 72 hrs by luciferase assay in presence of 15 uM clemizole; how it was run: as §1
Hepatitis C virus [5] = experiment: Antiviral activity against Hepatitis C virus genotype 1b Con 1 infected in human HuH7 cells at 20 nM after 72 hrs by luciferase assay in presence of 120 nM sofobuvir; how it was run: as §1
Hepatitis C virus [6] = experiment: Antiviral activity against Hepatitis C virus genotype 1b Con 1 infected in human HuH7 cells at 20 nM after 72 hrs by luciferase assay in presence of 20 uM clemizole
How it was run: (§2)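 Huh-7 cells stably carrying a GT1b Con1 bicistronic luciferase replicon, seeded at 8000 cells/well. The test compound and the partner DAA are dosed orthogonally at various concentrations, final 0.5% DMSO, then incubated 72 h at 37°C. Bright-Glo luciferase read-out gives replicon inhibition as % of untreated control. Cytotoxicity is checked in parallel by CellTiter-Fluor. CI and DRI are derived by the Chou–Talalay median-effect method.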

Hepatitis C virus [7] = experiment: Antiviral activity against Hepatitis C virus genotype 1b Con 1 infected in human HuH7 cells at 40 nM after 72 hrs by luciferase assay in presence of 12 nM simeprevir; how it was run: as §2
Hepatitis C virus [8] = experiment: Antiviral activity against Hepatitis C virus genotype 1b Con 1 infected in human HuH7 cells at 40 nM after 72 hrs by luciferase assay in presence of 0.02 nM daclatasvir; how it was run: as §2
Hepatitis C virus [9] = experiment: Antiviral activity against Hepatitis C virus genotype 1b Con 1 infected in human HuH7 cells at 160 nM after 72 hrs by luciferase assay in presence of 2160 nM sofobuvir; how it was run: as §1
Hepatitis C virus [10] = experiment: Antiviral activity against Hepatitis C virus genotype 1b Con 1 infected in human HuH7 cells at 160 nM after 72 hrs by luciferase assay in presence of 5 uM clemizole; how it was run: as §1
Hepatitis C virus [11] = experiment: Antiviral activity against Hepatitis C virus genotype 1b Con 1 infected in human HuH7 cells at 160 nM after 72 hrs by luciferase assay in presence of 15 uM clemizole; how it was run: as §1
Hepatitis C virus [12] = experiment: Antiviral activity against Hepatitis C virus genotype 1b Con 1 infected in human HuH7 cells at 160 nM after 72 hrs by luciferase assay in presence of 17.5 uM clemizole; how it was run: as §1
Hepatitis C virus [13] = experiment: Antiviral activity against Hepatitis C virus genotype 1b Con 1 infected in human HuH7 cells at 40 nM after 72 hrs by luciferase assay in presence of 0.08 nM daclatasvir; how it was run: as §2
Hepatitis C virus [14] = experiment: Antiviral activity against Hepatitis C virus genotype 1b Con 1 infected in human HuH7 cells at 80 nM after 72 hrs by luciferase assay in presence of 6 nM simeprevir; how it was run: as §2
Hepatitis C virus [15] = experiment: Antiviral activity against Hepatitis C virus genotype 1b Con 1 infected in human HuH7 cells at 80 nM after 72 hrs by luciferase assay in presence of 10 uM clemizole; how it was run: as §2
Hepatitis C virus [16] = experiment: Antiviral activity against Hepatitis C virus genotype 1b Con 1 infected in human HuH7 cells at 80 nM after 72 hrs by luciferase assay in presence of 20 uM clemizole; how it was run: as §2
Hepatitis C virus [17] = experiment: Antiviral activity against Hepatitis C virus genotype 1b Con 1 infected in human HuH7 cells at 160 nM after 72 hrs by luciferase assay in presence of 30 nM sofobuvir; how it was run: as §1
Hepatitis C virus [18] = experiment: Antiviral activity against Hepatitis C virus genotype 1b Con 1 infected in human HuH7 cells at 160 nM after 72 hrs by luciferase assay in presence of 60 nM sofobuvir; how it was run: as §1
Hepatitis C virus [19] = experiment: Antiviral activity against Hepatitis C virus genotype 1b Con 1 infected in human HuH7 cells at 2.5 nM after 72 hrs by luciferase assay in presence of 24 nM simeprevir; how it was run: as §1
Hepatitis C virus [20] = experiment: Antiviral activity against Hepatitis C virus genotype 1b Con 1 infected in human HuH7 cells at 2.5 nM after 72 hrs by luciferase assay in presence of 0.16 nM daclatasvir; how it was run: as §1
Hepatitis C virus [21] = experiment: Antiviral activity against Hepatitis C virus genotype 1b Con 1 infected in human HuH7 cells at 2.5 nM after 72 hrs by luciferase assay in presence of 120 nM sofobuvir; how it was run: as §1
Hepatitis C virus [22] = experiment: Antiviral activity against Hepatitis C virus genotype 1b Con 1 infected in human HuH7 cells at 2.5 nM after 72 hrs by luciferase assay in presence of 5 uM clemizole; how it was run: as §1
Hepatitis C virus [23] = experiment: Antiviral activity against Hepatitis C virus genotype 1b Con 1 infected in human HuH7 cells at 2.5 nM after 72 hrs by luciferase assay in presence of 10 uM clemizole; how it was run: as §1
Hepatitis C virus [24] = experiment: Antiviral activity against Hepatitis C virus genotype 1b Con 1 infected in human HuH7 cells at 2.5 nM after 72 hrs by luciferase assay in presence of 15 uM clemizole; how it was run: as §1
Hepatitis C virus [25] = experiment: Antiviral activity against Hepatitis C virus genotype 1b Con 1 infected in human HuH7 cells at 5 nM after 72 hrs by luciferase assay in presence of 3 nM simeprevir; how it was run: as §2
Hepatitis C virus [26] = experiment: Antiviral activity against Hepatitis C virus genotype 1b Con 1 infected in human HuH7 cells at 5 nM after 72 hrs by luciferase assay in presence of 12 nM simeprevir; how it was run: as §2
Hepatitis C virus [27] = experiment: Antiviral activity against Hepatitis C virus genotype 1b Con 1 infected in human HuH7 cells at 5 nM after 72 hrs by luciferase assay in presence of 0.02 nM daclatasvir; how it was run: as §2
Hepatitis C virus [28] = experiment: Antiviral activity against Hepatitis C virus genotype 1b Con 1 infected in human HuH7 cells at 5 nM after 72 hrs by luciferase assay in presence of 0.16 nM daclatasvir; how it was run: as §2
Hepatitis C virus [29] = experiment: Antiviral activity against Hepatitis C virus genotype 1b Con 1 infected in human HuH7 cells at 5 nM after 72 hrs by luciferase assay in presence of 60 nM sofobuvir; how it was run: as §2
Hepatitis C virus [30] = experiment: Antiviral activity against Hepatitis C virus genotype 1b Con 1 infected in human HuH7 cells at 5 nM after 72 hrs by luciferase assay in presence of 10 uM clemizole; how it was run: as §2
Hepatitis C virus [31] = experiment: Antiviral activity against Hepatitis C virus genotype 1b Con 1 infected in human HuH7 cells at 5 nM after 72 hrs by luciferase assay in presence of 12.5 uM clemizole; how it was run: as §2

SMILES: O=C(c1nc2scc(C3CC3)n2c1Cl)N1CCN(C2CCCC2)C(=O)C1
- CI (Hepatitis C virus [1]): 1.14
- CI (Hepatitis C virus [2]): 0.69
- CI (Hepatitis C virus [3]): 0.82
- CI (Hepatitis C virus [4]): 1.05
- CI (Hepatitis C virus [5]): 0.63
- CI (Hepatitis C virus [6]): 1.03
- CI (Hepatitis C virus [7]): 0.62
- CI (Hepatitis C virus [8]): 0.78
- CI (Hepatitis C virus [9]): 0.3
- CI (Hepatitis C virus [10]): 1.84
- CI (Hepatitis C virus [11]): 1.45
- CI (Hepatitis C virus [12]): 1.74
- CI (Hepatitis C virus [13]): 0.53
- CI (Hepatitis C virus [14]): 0.37
- CI (Hepatitis C virus [15]): 0.82
- CI (Hepatitis C virus [16]): 1.41
- CI (Hepatitis C virus [17]): 0.89
- CI (Hepatitis C virus [18]): 0.58
- CI (Hepatitis C virus [19]): 1.31
- CI (Hepatitis C virus [20]): 0.98
- CI (Hepatitis C virus [21]): 0.9
- CI (Hepatitis C virus [22]): 1.22
- CI (Hepatitis C virus [23]): 0.87
- CI (Hepatitis C virus [24]): 1.17
- CI (Hepatitis C virus [25]): 1.22
- CI (Hepatitis C virus [26]): 0.75
- CI (Hepatitis C virus [27]): 1.21
- CI (Hepatitis C virus [28]): 0.88
- CI (Hepatitis C virus [29]): 0.85
- CI (Hepatitis C virus [30]): 0.75
- CI (Hepatitis C virus [31]): 0.71
